Results from ChEMBL document CHEMBL1125937, “Nucleosides and nucleotides. 100. 2'-C-cyano-2'-deoxy-1-beta-D-arabinofuranosyl-cytosine (CNDAC): design of a potential mechanism-based DNA-strand-breaking antineoplastic nucleoside” (J Med Chem, 1991).
Values after ≈ are worked out from the molar mass of the structure shown.

What was measured:
Type in all cases: functional, cell-based
PC-9 = assay: Inhibitory effect tested in vitro for the growth of Lung adenocarcinoma PC-9 cell line; conditions: Homo sapiens
Outline: (§1)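 MTT assay: tumor cells seeded at 1 × 10^4 per well, incubated 72 h with or without compound, then MTT added and OD 570 nm read. % inhibition = [1 − OD sample/OD control] × 100. IC50 is the concentration giving 50% inhibition of cell growth.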

SW480 = assay: Inhibitory effect tested in vitro for the growth of colon adenocarcinoma SW-480 cell line; conditions: Homo sapiens; outline: as §1
SK-ES1 = assay: Inhibitory effect tested in vitro for the growth of Osteosarcoma SK-ES-1 cell line; conditions: Homo sapiens; outline: as §1
OST = assay: Inhibitory effect tested in vitro for the growth of Osteosarcoma OST cell line; conditions: Homo sapiens; outline: as §1
NUGC-4 = assay: Inhibitory effect tested in vitro for the growth of Stomach adenocarcinoma NUGC-4 cell line; conditions: Homo sapiens; outline: as §1
PC-8 = assay: Inhibitory effect tested in vitro for the growth of Lung adenocarcinoma PC-8 cell line; conditions: Homo sapiens; outline: as §1
ST-KM-1 = assay: Inhibitory effect tested in vitro for the growth of Stomach adenocarcinoma ST-KM cell line; conditions: Homo sapiens; outline: as §1
HOS-TE85 = assay: Inhibitory effect tested in vitro for the growth of Osteosarcoma MNNG-HOS cell line; conditions: Homo sapiens; outline: as §1
KHOS-321H = assay: Inhibitory effect tested in vitro for the growth of Osteosarcoma KHOS-321H cell line; conditions: Homo sapiens; outline: as §1
MKN-28 = assay: Inhibitory effect tested in vitro for the growth of Stomach adenocarcinoma MKN- 28 cell line; conditions: Homo sapiens; outline: as §1
PC-3 = assay: Inhibitory effect tested in vitro for the growth of Lung adenocarcinoma PC-3 cell line; conditions: Homo sapiens; outline: as §1
QG-56 = assay: Inhibitory effect tested in vitro for the growth of Lung squamous-cell carcinoma QG-56 cell line; conditions: Homo sapiens; outline: as §1
PC-13 = assay: Inhibitory effect tested in vitro for the growth of Lung adenocarcinoma PC-13 cell line; conditions: Homo sapiens, in the assay text read “Lung large-cell carcinoma” for “Lung adenocarcinoma”; outline: as §1
MKN-1 = assay: Inhibitory effect tested in vitro for the growth of Stomach adenocarcinoma MKN-1 cell line; conditions: Homo sapiens; outline: as §1
MKN-7 = assay: Inhibitory effect tested in vitro for the growth of Stomach adenocarcinoma MKN-7 cell line; conditions: Homo sapiens; outline: as §1

IC50 (PC-9) [µg/mL] | IC50 (SW480) [µg/mL] | IC50 (SK-ES1) [µg/mL] | IC50 (MKN-28) [µg/mL] | IC50 (PC-3) [µg/mL] | IC50 (MKN-1) [µg/mL] | IC50 (MKN-7) [µg/mL] | Structure (SMILES) | IC50 (OST) [µg/mL] | IC50 (NUGC-4) [µg/mL] | IC50 (PC-8) [µg/mL] | IC50 (ST-KM-1) [µg/mL] | IC50 (HOS-TE85) [µg/mL] | IC50 (KHOS-321H) [µg/mL] | IC50 (QG-56) [µg/mL] | IC50 (PC-13) [µg/mL]
1.6 (≈ 6.58 µM) | > 100 | 0.09 (≈ 0.37 µM) | 4.5 (≈ 18.5 µM) | > 100 | – | – | Nc1ccn([C@@H]2O[C@H](CO)[C@@H](O)[C@H]2O)c(=O)n1 [CYTIDINE] | > 100 | > 100 | 0.28 (≈ 1.15 µM) | > 100 | 2.6 (≈ 10.7 µM) | 0.27 (≈ 1.11 µM) | > 100 | > 100
4.4 (≈ 17.4 µM) | 0.27 (≈ 1.07 µM) | 2.2 (≈ 8.72 µM) | 1.7 (≈ 6.74 µM) | 5.6 (≈ 22.2 µM) | 2.1 (≈ 8.33 µM) | 1.4 (≈ 5.55 µM) | N#C[C@H]1[C@H](O)[C@@H](CO)O[C@H]1n1ccc(N)nc1=O [TAS-109] | 6.4 (≈ 25.4 µM) | 5.2 (≈ 20.6 µM) | 4.6 (≈ 18.2 µM) | 2.8 (≈ 11.1 µM) | 6.8 (≈ 27 µM) | 4.5 (≈ 17.8 µM) | 40 (≈ 159 µM) | > 100
